Screening results from PubChem BioAssay.
Hits are enriched below; roughly 1.7% of the tested compounds scored in any of these assays.
RanGTP-Impb inh – inhibitors of RanGTP-importin-beta interaction, primary screen, biochemical, FRET, CFP-Ran, YFP-importin-beta, homogeneous. cell-free CFP-Ran/YFP-importin-beta FRET ratio. Ran GTPase (GTP-bound) - importin-beta complex. AID 2216, 2009. inhibition, % (test concentration not listed). actives 1.1% (n = 300,000);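 active = more than half of the replicate wells show a fall in the fluorescence ratio signal beyond about 16%, limit read from the data, passing the limit was not always enough; inconclusive = exactly half of the replicate wells pass the set limit; inactive = fewer than half of replicates pass the limit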;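 note: 0% = DMSO wells and 100% = Ran loaded with GDP instead of GTP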
Runt-SMMHC FRET – inhibitors of RUNX1 Runt–CBFb-SMMHC binding, primary screen, biochemical, FRET, Cerulean-Runt, Venus-CBFb-SMMHC, uHTS; Runt-related transcription factor 1 (Homo sapiens) + Core-binding factor subunit beta …; Cerulean-Runt/Venus-CBFb-SMMHC FRET ratio 530/480, 1 h; inhibition, % at 20 µM; actives 0.74% (n = 220,000);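 active = mean inhibition across duplicate retests at 20 µM reaching about 50%, limit read from the data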;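 note: 0% = DMSO wells and 100% = wells with excess untagged CBFb-SMMHC; inhibitors lower the FRET ratio by blocking Runt binding to CBFb-SMMHC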
Target sequence (Q01196 whole entry, looked up): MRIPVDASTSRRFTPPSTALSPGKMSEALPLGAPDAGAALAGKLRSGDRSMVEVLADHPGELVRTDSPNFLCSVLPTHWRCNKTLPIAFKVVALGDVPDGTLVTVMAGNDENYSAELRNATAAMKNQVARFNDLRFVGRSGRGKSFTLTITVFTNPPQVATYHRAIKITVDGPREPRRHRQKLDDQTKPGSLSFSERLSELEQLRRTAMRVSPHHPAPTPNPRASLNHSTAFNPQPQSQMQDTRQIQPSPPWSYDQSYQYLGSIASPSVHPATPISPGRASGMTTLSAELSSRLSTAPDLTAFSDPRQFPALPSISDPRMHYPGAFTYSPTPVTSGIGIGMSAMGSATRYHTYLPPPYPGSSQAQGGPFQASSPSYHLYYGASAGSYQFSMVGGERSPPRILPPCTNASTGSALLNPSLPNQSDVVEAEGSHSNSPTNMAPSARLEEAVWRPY
Target sequence (Q13951 whole entry, looked up): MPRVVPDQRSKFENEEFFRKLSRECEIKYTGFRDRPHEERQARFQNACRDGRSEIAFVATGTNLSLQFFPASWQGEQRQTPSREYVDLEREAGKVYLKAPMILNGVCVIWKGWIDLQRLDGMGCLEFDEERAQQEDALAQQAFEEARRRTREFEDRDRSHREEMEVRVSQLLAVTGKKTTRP
Runt-CBFb FRET – inhibitors of RUNX1 Runt–CBFb binding, primary screen, biochemical, FRET, Cerulean-Runt, Venus-CBFb, uHTS. Runt-related transcription factor 1 (Homo sapiens) + Core-binding factor subunit beta …. Cerulean-Runt/Venus-CBFb FRET ratio 530/480, 1 h. inhibition, % at 20 µM. actives 0.46% (n = 220,000). AID 1496, 2009;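 active = inhibition over about 50% at 20 µM in the single-dose screen, limit read from the data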;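 note: 0% = DMSO wells and 100% = excess unlabeled CBFb competitor control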
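Assay system: Cerulean-Runt domain fusion protein, energy donor; Signal: fluorescence energy transfer, 422 nm excitation, 530/480 nm emission; Timing: 1 h compound exposure, room temperature; Control set: unlabeled CBFb; Medium: Tris buffer pH 7.5 with salts and BSA; Compound: single test concentration of 20 µM, 1% DMSO final; Probe or stimulus: Venus-CBFb 100 nM.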
Hck-Nef inh – inhibitors of Nef-activated human Hck kinase, primary screen, biochemical, Z-Lyte FRET, 384-well, Hck-YEEI; inhibition, % at 20 µM; AID 463187, 2010; Tyrosine-protein kinase HCK (Homo sapiens), P08631; actives 0.68% (n = 220,000); Recombinant Hck-YEEI plus Nef, Z-Lyte FRET kinase assay;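 active = Hck-Nef kinase inhibition above about 50%, limit read from the data; inactive = inhibition below that limit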;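 note: 0% = DMSO with Hck plus Nef and 100% = Hck alone without Nef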
Hck Nef conf – retest of Hck:Nef kinase inhibitor hits, confirmation, biochemical, Z-Lyte FRET, 384-well, p-Tyr peptide counterscreen. actives 28% (n = 1,300). Recombinant Hck-YEEI:Nef, Z-Lyte FRET kinase assay. shares compounds with Hck-Nef inh. AID 463188, 2010. calls only at 10 µM;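 active = average inhibition of at least 50%, with Z-scores no higher than 3 in both the phospho-tyrosine peptide and fluorescence counterscreens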
Active calls of the source: *; i = inactive; ? = inconclusive; nt = not tested or not shown; + = active, no number.

SMILES	RanGTP-Impb inh	Runt-SMMHC FRET	Runt-CBFb FRET	Hck-Nef inh	Hck Nef conf
S=c1[nH]nc(-c2cc(-c3ccccc3)n[nH]2)n1/N=C/c1c(Cl)cccc1Cl	-0.8	11.4	12.6	71.8*	+
N#Cc1sc2nc(-c3cccs3)cc(-c3ccc(F)cc3)c2c1N	-17.5	-95.1	-35.4	-3.3	nt
COc1ccc(-c2cc(=O)oc3cc(OCC(=O)c4cccc([N+](=O)[O-])c4)ccc23)cc1	6.2	19.7	5.3	80.1*	i
COCCNC(=O)/C(C#N)=C/c1ccc(N2CCOCC2)o1	50.5*	14.1	4.6	-0.5	nt
S=c1[nH]nc(-c2n[nH]c3c2CCC3)n1/N=C/C=C/c1ccco1	3.7	15.6	27.7	75.3*	i
CCc1cccc(Nc2c3c(nc4ncnn24)CCC3)c1	-1.6	-0.9	1.8	12.8	nt
CCOC(=O)c1sc(N2N=C(C)C(N=Nc3cccc(C)c3)C2=O)nc1C (centres undefined)	-0.4	-8.1	-1.9	99.9*	+
COc1ccc(C(=O)N2CCCC(C(=O)N3CCCCCC3)C2)cc1 (centres undefined)	-0.5	2.0	-0.9	56.9*	i
CCCN(CCC)CCNC(=S)Nc1ccc2nc3n(c(=O)c2c1)CCCCC3	-1.6	-1.6	2.3	21.9	nt
O=C(NNC(=O)c1ccc(-n2cncn2)c([N+](=O)[O-])c1)c1ccc(Cl)cc1	4.6	nt	nt	nt	nt
CCOc1ccccc1NC(=O)C1CCCN(S(=O)(=O)c2ccc(-n3cnnn3)cc2)C1 (centres undefined)	-3.6	nt	nt	nt	nt
Cc1c(O)ccc2c(CN3CCN(CCO)CC3)cc(=O)oc12	55.8*	78.7*	4.6	62.8*	i
CCn1c2ccccc2c2nc3ccccc3nc21	-0.3	-5.0	-1.8	7.5	nt
O=C1N=C(N2CCN(c3ccccc3)CC2)S/C1=C/c1ccco1	-1.0	2.4	-1.1	52.2*	i
CN1CCCC1CCNc1ccc2oc3ccccc3c(=O)c2c1 (centres undefined)	-72.7	nt	nt	nt	nt
COc1cc(/C=N/N=C2/NC(=O)C(CC(=O)O)S2)ccc1OCc1ccc(Cl)cc1 (centres undefined)	7.2	-0.3	-1.5	-0.2	nt
COc1ccc2cc3cc(C(=O)Nc4ccc5c(c4)OCCO5)oc3nc2c1	-1.4	-40.7	-7.0	51.8*	i
CCC(C)C(NC(=O)c1ccccc1NC(=O)c1ccc(OC)cc1)C(=O)NCc1ccco1 (centres undefined)	1.7	-1.6	-0.9	68.9*	+
CCCOC(=O)Nc1sc2c(c1C(N)=O)CCCC2	-1.8	-0.1	1.8	11.6	nt
COC(=O)/C(C#N)=C/c1c(N2CCCCCC2)nc2ccccn2c1=O	3.8	nt	nt	nt	nt
COc1cccc(=O)c2c(C)n(CC(=O)c3ccccc3)c(C)c12	0.7	-34.8	-4.2	52.8*	i
Cc1snc2sc(C(=O)c3ccc(Br)cc3)c(N)c12	-0.8	-22.2	29.9	-2.4	nt
CCn1c(=N)c(S(=O)(=O)c2ccc(C)cc2)cc2c(=O)n3ccccc3nc21	-1.4	nt	nt	14.4	nt
O=C(CN1CC[n+]2c(-c3ccccc3)csc21)c1ccc(Br)cc1	0.0	3.3	4.9	66.8*	+
COc1ccc(NS(=O)(=O)c2ccc3c(c2)NC(=O)C(C)S3)cc1 (centres undefined)	-2.1	nt	nt	nt	nt
SMILES	RanGTP-Impb inh	Runt-SMMHC FRET	Runt-CBFb FRET	Hck-Nef inh	Hck Nef conf
COC(=O)c1cc(S(=O)(=O)N2CCN(c3ccccc3)CC2)c[nH]1	29.1*	nt	nt	nt	nt
Cc1ccc(C(=O)Nc2cccc(C(F)(F)F)c2)cc1NC(=O)c1cnnc2ccccc12	8.4	-6.1	1.7	73.7*	i
Cc1ccc(-c2nc(N)s[n+]2-c2ccccc2)cc1	5.8	65.1*	9.3	101.0*	+
CCOc1ccc2oc(C(=O)OC(C(=O)NC(N)=O)C(C)C)c(C)c2c1 (centres undefined)	4.3	1.2	0.6	8.5	nt
Cc1c(Cc2c(Cl)cccc2Cl)c(=O)ccn1C(C)c1ccccc1 (centres undefined)	nt	1.7	-0.4	0.2	nt
NC(=O)c1nn(-c2ccc(Oc3ccccc3)cc2)c(=O)cc1O	-3.0	13.5	-0.9	82.2*	+
COc1cccc(-n2cc(CNCc3c(C(=O)N(C)C)nc4ccc(Cl)cn34)cn2)c1	-1.1	1.5	-0.3	1.8	nt
NC(=S)N/N=C/c1coc2ccc(Cl)cc2c1=O	0.4	0.3	1.0	66.0*	+
O=C(CSCc1ccccc1Cl)Nc1c[nH]c(=O)[nH]c1=O	-0.6	0.9	-0.8	1.1	nt
Cn1cc(C(=O)Nc2ccc(F)c(Cl)c2)cn1	-3.3	3.8	0.0	-2.4	nt
Cc1ccccc1/C=N/n1c(-c2cc(-c3ccccc3)n[nH]2)n[nH]c1=S	4.0	31.2	10.5	9.6	nt
O=C(CN1CCN(c2ccccc2F)CC1)N1CCc2ccccc21	1.5	nt	nt	nt	nt
Cc1oc(-c2ccccc2)[n+]([O-])c1C	-4.2	-0.3	0.6	-0.8	nt
CC(C)(C)OC(=O)N1CC=C2C(C#N)=C(N)C(C#N)(C#N)[C@H](c3cccnc3)[C@H]2C1	17.6*	28.9	15.6	-1.9	nt
C=CCn1c(=S)[nH]c2cc(C(=O)Nc3ccc(F)cc3)ccc2c1=O	-1.0	nt	nt	nt	nt
C/C(=N\NC(=O)c1ccc(OC2OCCOC2Oc2ccc(C(=O)N/N=C(\C)c3ccncc3)cc2)cc1)c1ccncc1 (centres undefined)	-7.5	-0.3	-3.3	61.5*	i
Nc1ncnc2oc(-c3ccco3)c(-c3ccco3)c12	-4.9	0.9	16.8	71.3*	+
COc1cccc(N2CCN(c3ccc([N+](=O)[O-])cn3)CC2)c1	0.8	nt	nt	nt	nt
CCOc1ccc2ccccc2c1/C=N/NC(=O)CNC(=O)c1ccccc1O	-0.1	nt	nt	nt	nt
O=S(=O)(NCCn1ccc2ccccc21)c1ccccc1	-3.6	-3.0	0.8	4.0	nt
Cc1ccc(Oc2ccc(C(F)(F)F)cc2[N+](=O)[O-])c([N+](=O)[O-])n1	-2.1	-0.4	0.9	51.8*	i
COc1ccc(CCn2c(=S)[nH]c3cc(C(=O)NCc4ccco4)ccc3c2=O)cc1OC	-3.7	-2.6	0.8	75.4*	+
Brc1ccc(C2C3=C(Nc4ncnn42)c2ccccc2OC3c2ccncc2)cc1 (centres undefined)	2.9	1.8	-0.6	72.7*	+
CCC1C2CN(C(C)=O)CC=C2C(C#N)=C(N)C1(C#N)C#N (centres undefined)	0.2	25.0	8.1	5.9	nt
